From ChEMBL document CHEMBL2157924, “Cyclobutane derivatives as novel nonpeptidic small molecule agonists of glucagon-like peptide-1 receptor” (J Med Chem, 2012)
pEC50, pIC50: −log10 of the molar value.

Legend:
[1] = biological target: T1, Glucagon-like peptide 1 receptor (Rattus norvegicus) (UniProt P32301); assay: Inhibition of [125I]GLP1 (7-36) amide binding to rat GLP1R expressed in HEK293 cells relative to untreated control; format: cell-based; set-up: concentration or dose not given beside the values; settings: concentration not given here
T1 sequence (whole entry): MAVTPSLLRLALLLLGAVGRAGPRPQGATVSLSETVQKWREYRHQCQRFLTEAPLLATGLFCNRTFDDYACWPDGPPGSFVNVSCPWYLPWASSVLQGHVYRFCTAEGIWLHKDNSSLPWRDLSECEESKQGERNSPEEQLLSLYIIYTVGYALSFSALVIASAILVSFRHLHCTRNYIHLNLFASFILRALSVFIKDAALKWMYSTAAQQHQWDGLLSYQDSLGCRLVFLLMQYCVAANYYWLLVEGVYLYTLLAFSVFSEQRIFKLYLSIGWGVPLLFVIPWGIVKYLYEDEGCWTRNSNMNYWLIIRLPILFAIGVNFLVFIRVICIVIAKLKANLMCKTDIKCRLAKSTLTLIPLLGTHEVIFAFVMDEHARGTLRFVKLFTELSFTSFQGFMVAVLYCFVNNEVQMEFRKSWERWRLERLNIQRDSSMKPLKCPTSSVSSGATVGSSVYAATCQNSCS
Summary of the method: (§1)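 Membranes (17 μg protein) from HEK293 cells stably expressing rat GLP-1R were preincubated 5 h at 4 °C with FlashBlue beads (150 μg). Then 40 pM [125I]GLP-1(7−36) amide or [125I]Exendin(9−39) was added with aprotinin 2 μg/mL, leupeptin 100 μM and test compound at varied concentrations. Incubated overnight at 4 °C, then bound radioactivity counted. Mean ± SEM of two independent experiments.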

[2] = biological target: T2, Glucagon-like peptide 1 receptor (Rattus norvegicus, UniProt P32301); assay: Inhibition of [125I]GLP1 (7-36) amide binding to rat GLP1R expressed in HEK293 cells; format: cell-based; summary of the method: as §1
T2 sequence (P32301 whole entry): T1 sequence (whole entry)

[3] = biological target: T2, Glucagon-like peptide 1 receptor; assay: Agonist activity at rat GLP1R expressed in HEK293 cells assessed as stimulation of cAMP levels incubated for 6 hrs by multiple response element/cAMP response element (MRE/CRE)-driven reporter gene assay; format: functional, cell-based
Summary of the method: (§2)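 Stable HEK293 line co-expressing rat GLP-1R (pCMV-Tag2B) and a luciferase reporter with 3× MRE plus 1× CRE, seeded at 40000 cells/well and cultured overnight. Compounds in DMSO or GLP-1(7−37) were added for 6 h, then cells were lysed and luciferase read (Steady-Glo). The 10 nM GLP-1 maximum was taken as 100%. Mean ± SEM of two independent experiments; some values come from a single run.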

[4] = biological target: T1, Glucagon-like peptide 1 receptor (Rattus norvegicus); assay: Inhibition of [125I]Exendin (9-39) binding to rat GLP1R expressed in HEK293 cells; format: cell-based; set-up: concentration or dose not given beside the values; settings: concentration not given here; summary of the method: as §1
[5] = biological target: T1, Glucagon-like peptide 1 receptor (Rattus norvegicus); assay: Agonist activity at rat GLP1R expressed in HEK293 cells assessed as stimulation of cAMP levels incubated for 6 hrs by multiple response element/cAMP response element (MRE/CRE)-driven reporter gene assay relative to 10 nM GLP1; format: functional, cell-based; summary of the method: as §2

| inhibition [1] [%] | pIC50 [2] | pEC50 [3] | inhibition [4] [%] | Efficacy [5] [%] | SMILES |
| --- | --- | --- | --- | --- | --- |
| 55.4 | 5.64 | 6.93 | 30.6 | 61.1 | COc1cc([C@H]2[C@](NC(=O)c3ccc(NC(C)=O)cc3)(C(=O)O)[C@@H](c3ccc(OC(=O)c4cccs4)c(OC)c3)[C@]2(NC(=O)c2ccc(NC(C)=O)cc2)C(=O)O)ccc1OC(=O)c1cccs1 |
| 47.9 | 5.02 | 4.80 | 36.8 | 50.7 | COc1cc([C@H]2[C@](NC(=O)c3ccc(NC(=O)C(C)C)cc3)(C(=O)O)[C@@H](c3ccc(OC(=O)C4CCC4)c(OC)c3)[C@]2(NC(=O)c2ccc(NC(=O)C(C)C)cc2)C(=O)O)ccc1OC(=O)C1CCC1 |
| < 15 | < 4.70 | < 4.70 | < 15 | < 15 | COc1cc([C@H]2[C@](NC(=O)c3ccc(NC(=O)OC(C)(C)C)cc3)(C(N)=O)[C@@H](c3ccc(OC(=O)c4cccs4)c(OC)c3)[C@]2(NC(=O)c2ccc(NC(=O)OC(C)(C)C)cc2)C(N)=O)ccc1OC(=O)c1cccs1 |
| < 15 | < 4.70 | < 4.70 | < 15 | < 15 | COc1cc([C@H]2[C@](NC(=O)c3ccc(NC(=O)OC(C)(C)C)cc3)(C(=O)O)[C@@H](c3ccc(OCc4ccc(F)cc4)c(OC)c3)[C@]2(NC(=O)c2ccc(NC(=O)OC(C)(C)C)cc2)C(=O)O)ccc1OCc1ccc(F)cc1 |
| 47.6 | 6.30 | 5.95 | 33.4 | 60.8 | COc1cc([C@H]2[C@](NC(=O)c3ccc(NC(=O)C(C)(C)C)cc3)(C(=O)O)[C@@H](c3ccc(OC(=O)c4cccs4)c(OC)c3)[C@]2(NC(=O)c2ccc(NC(=O)C(C)(C)C)cc2)C(=O)O)ccc1OC(=O)c1cccs1 |
| 86 | 5.57 | 5.60 | 68.3 | 91 | CCC(=O)Oc1ccc([C@H]2[C@](NC(=O)c3ccc(NC(=O)OC(C)(C)C)cc3)(C(=O)O)[C@@H](c3ccc(OC(=O)CC)c(OC)c3)[C@]2(NC(=O)c2ccc(NC(=O)OC(C)(C)C)cc2)C(=O)O)cc1OC |
| 72.7 | 5.85 | 5.04 | 70.1 | 68 | CNC(=S)Nc1ccc(C(=O)N[C@]2(C(=O)O)[C@H](c3ccc(OC(=O)c4cccs4)c(OC)c3)[C@@](NC(=O)c3ccc(NC(=S)NC)cc3)(C(=O)O)[C@@H]2c2ccc(OC(=O)c3cccs3)c(OC)c2)cc1 |
| 40.1 | 4.76 | 4.72 | 29.4 | 67 | COc1cc([C@H]2[C@](NC(=O)c3ccc(NC(=O)OC(C)(C)C)cc3)(C(=O)O)[C@@H](c3ccc(OC(=O)c4ccc(C)s4)c(OC)c3)[C@]2(NC(=O)c2ccc(NC(=O)OC(C)(C)C)cc2)C(=O)O)ccc1OC(=O)c1ccc(C)s1 |
| 86.4 | 5.92 | 6.83 | 67.8 | 84.2 | COc1cc([C@H]2[C@](NC(=O)c3ccc(NC(=O)C4CC4)cc3)(C(=O)O)[C@@H](c3ccc(OC(=O)c4cccs4)c(OC)c3)[C@]2(NC(=O)c2ccc(NC(=O)C3CC3)cc2)C(=O)O)ccc1OC(=O)c1cccs1 |
| < 15 | < 4.70 | < 4.70 | < 15 | < 15 | COc1cc([C@H]2[C@](NC(=O)c3ccc(NC(=O)OC(C)(C)C)cc3)(C(=O)O)[C@@H](c3ccc(OC(=O)C4CCCCC4)c(OC)c3)[C@]2(NC(=O)c2ccc(NC(=O)OC(C)(C)C)cc2)C(=O)O)ccc1OC(=O)C1CCCCC1 |
| < 15 | < 4.70 | < 4.70 | < 15 | < 15 | COc1cccc([C@H]2[C@](NC(=O)c3ccc(NC(=O)OC(C)(C)C)cc3)(C(=O)O)[C@@H](c3cccc(OC)c3)[C@]2(NC(=O)c2ccc(NC(=O)OC(C)(C)C)cc2)C(=O)O)c1 |
| < 15 | < 4.70 | < 4.70 | < 15 | < 15 | CC(C)(C)OC(=O)Nc1ccc(C(=O)N[C@]2(C(=O)O)[C@H](c3ccccc3)[C@@](NC(=O)c3ccc(NC(=O)OC(C)(C)C)cc3)(C(=O)O)[C@@H]2c2ccccc2)cc1 |
| < 15 | < 4.70 | < 4.70 | < 15 | < 15 | CCCOc1ccc([C@H]2[C@](NC(=O)c3ccc(NC(=O)OC(C)(C)C)cc3)(C(=O)O)[C@@H](c3ccc(OCCC)cc3)[C@]2(NC(=O)c2ccc(NC(=O)OC(C)(C)C)cc2)C(=O)O)cc1 |
| 53.6 | 5.92 | 6.13 | 45.6 | 87.5 | COc1cc([C@H]2[C@](NC(=O)c3ccc(NC(=O)C4CCC4)cc3)(C(=O)O)[C@@H](c3ccc(OC(=O)c4cccs4)c(OC)c3)[C@]2(NC(=O)c2ccc(NC(=O)C3CCC3)cc2)C(=O)O)ccc1OC(=O)c1cccs1 |
| 75.2 | 5.31 | 6.16 | 36.1 | 48.4 | CCC(=O)Nc1ccc(C(=O)N[C@]2(C(=O)O)[C@H](c3ccc(OC(=O)c4cccs4)c(OC)c3)[C@@](NC(=O)c3ccc(NC(=O)CC)cc3)(C(=O)O)[C@@H]2c2ccc(OC(=O)c3cccs3)c(OC)c2)cc1 |
| 50.2 | 5.51 | 6.49 | < 15 | 85.6 | CCOc1cc([C@H]2[C@](NC(=O)c3ccc(NC(=O)OC(C)(C)C)cc3)(C(=O)O)[C@@H](c3ccc(OC(=O)c4cccs4)c(OCC)c3)[C@]2(NC(=O)c2ccc(NC(=O)OC(C)(C)C)cc2)C(=O)O)ccc1OC(=O)c1cccs1 |
| 43.8 | 5.07 | 5.42 | 32.9 | 58 | COc1cc([C@H]2[C@](NC(=O)c3ccc(NC(=O)CCl)cc3)(C(=O)O)[C@@H](c3ccc(OC(=O)c4cccs4)c(OC)c3)[C@]2(NC(=O)c2ccc(NC(=O)CCl)cc2)C(=O)O)ccc1OC(=O)c1cccs1 |
|  | 5.80 | 6.07 |  |  | COc1cc([C@H]2[C@](NC(=O)c3ccc(NC(=O)OC(C)(C)C)cc3)(C(=O)O)[C@@H](c3ccc(OC(=O)c4cccs4)c(OC)c3)[C@]2(NC(=O)c2ccc(NC(=O)OC(C)(C)C)cc2)C(=O)O)ccc1OC(=O)c1cccs1 (stereo in doubt; 3) |
|  | 6.22 | 6.43 |  |  | COc1cc([C@H]2[C@](NC(=O)c3ccc(NC(=O)OC(C)(C)C)cc3)(C(=O)O)[C@@H](c3ccc(OC(=O)c4cccs4)c(OC)c3)[C@]2(NC(=O)c2ccc(NC(=O)OC(C)(C)C)cc2)C(=O)O)ccc1OC(=O)c1cccs1 (stereo in doubt) |
| 12.1 |  | < 4.70 | 2.8 | < 15 | CC(=O)Nc1ccc([C@H]2[C@](NC(=O)c3ccc(NC(=O)OC(C)(C)C)cc3)(C(=O)O)[C@@H](c3ccc(NC(C)=O)cc3)[C@]2(NC(=O)c2ccc(NC(=O)OC(C)(C)C)cc2)C(=O)O)cc1 |
